In all, about 200,000 compounds went through this assay and about 170 (0.085%) were called active.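 The calls were made as follows: active = inhibition above 40% at the single screening dose; inactive = the rest.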 Many of the other results were omitted from the sample, so actives are more common in it than they were.
These compounds were tested against DNA repair protein RAD51 homolog 1 (Homo sapiens) (UniProt Q06609) (assay: human RAD51 strand exchange inhibitors, primary screen, biochemical, fluorescence (AID 1385;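 also: 0% = DMSO control wells and 100% = blanks with heterologous ssDNA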)). Conditions: hRad51 DNA strand exchange, fluorescence dequenching; at 10 µM; stronger effect = higher value.
Procedure, shortened: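 System: hRad51 filaments on single-stranded DNA; reagent: Fluorescein- and BHQ1-tagged 47-mer duplex; compound dosing: one concentration, 10 µM final; timing: filaments 15 min 37 °C, then compound 30 min; measured by: fluorescein emission 520 nm, excitation 485 nm; benchmarks: per-plate controls and blanks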

DNA repair protein RAD51 homolog 1 (Homo sapiens), sequence (Q06609 whole entry, looked up): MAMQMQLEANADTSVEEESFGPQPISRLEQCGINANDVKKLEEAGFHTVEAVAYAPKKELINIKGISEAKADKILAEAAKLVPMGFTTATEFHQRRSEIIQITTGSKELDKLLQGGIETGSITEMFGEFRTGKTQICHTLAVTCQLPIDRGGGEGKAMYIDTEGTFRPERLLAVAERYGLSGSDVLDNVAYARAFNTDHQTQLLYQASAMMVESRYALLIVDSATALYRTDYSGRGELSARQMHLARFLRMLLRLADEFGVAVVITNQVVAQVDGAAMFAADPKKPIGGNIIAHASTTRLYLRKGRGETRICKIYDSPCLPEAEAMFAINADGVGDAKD

inhibition, inactive:
Cc1cc(-c2nc(C)c(-c3nnc(SCC(=O)Nc4ccccc4)n3C)s2)no1 -5%
Cc1cc(N2CCN(c3ccccc3)CC2)nc(N2CCOCC2)n1 26.8%
O=C1[C@@H]2C(c3cccnc3)=NO[C@@H]2C(=O)N1c1ccc(Cl)cc1Cl -42%
O=C(NC1C2CC3CC(C2)CC1C3)c1ccc(N2CCNCC2)c([N+](=O)[O-])c1 (configuration not stated) -5.43%
CC1(C)CCSC(/C=C/c2ccccc2)=N1 10.2%
Fc1ccc(-c2csc(-c3ccc(C4SCCS4)cc3)n2)cc1F 1.29%
NNC(=O)c1cccc(COCC(F)(F)C(F)F)c1 8.15%
Cc1ccc(Nc2c3c(nc4ccccc24)CCC3)cc1 16.7%
S=C(NCCc1ccccc1)Nc1ccccc1 15.1%
COc1ccccc1N1CCN(C(=O)CSc2ncnc3c2cnn3-c2ccc(C)c(C)c2)CC1 -12.6%
CCn1c(SCC(=O)Nc2sc(C)c(C)c2C#N)nnc1C1CC1 -26.7%
COc1cccc(Nc2nc(N)c([N+](=O)[O-])c(NCc3ccco3)n2)c1 1.8%
COc1cc(N2C(=O)CC3(CCCC3)CC2=O)cc(OC)c1OC -3.47%
CC1CN(c2nc(Nc3ccccc3)nc(N)c2[N+](=O)[O-])CC(C)O1 (configuration not stated) -23.5%
Cc1ccc(-c2cc(C(=O)NN)n[nH]2)o1 8.49%
Cc1ccc(NC(=O)/C(=C/c2ccc([N+](=O)[O-])cc2)NC(=O)c2ccccc2)cc1 -17.5%
C=CCN1CC(C)/C(=N\O)CC1C (configuration not stated) -1.92%
Nc1ccccc1SC(C[N+](=O)[O-])c1ccccc1 (configuration not stated) 14.8%
COc1ccc(Cc2nnc(NS(=O)(=O)Cc3ccccc3)s2)cc1 -0.75%
Cn1nccc1NS(=O)(=O)c1ccc(F)cc1 -8.74%
CC(C)(C)c1cc(NC(=O)NN2CCOCC2)nn1-c1c(Cl)cc(Cl)cc1Cl -14%
COC(=O)c1sccc1NC(=O)CC1C(=O)NCCN1C(=O)Nc1ccc(F)cc1F (configuration not stated) 1.89%
N#CC1=C(N)Oc2c(ccc3cccnc23)C1c1ccncc1 (configuration not stated) 12.7%
CCOC(=O)c1ccc(S(=O)(=O)N(CCO)Cc2cc3cc(OC)c(OC)cc3[nH]c2=O)cc1 -11%
CCNc1nc(NCC)nc(N/N=C/c2ccc(O)c(OC)c2)n1 5.6%
CC12CN3CCN(CC(C3)/C1=N\NC(=O)c1ccccc1N)C2 -2.47%
COc1ccc(/C(C)=N/N2CCOCC2)c(O)c1 16.1%

From PubChem BioAssay AID1385 (PCMD, 2008)
